ChEMBL document CHEMBL3351371, “Design and synthesis of phenolic hydrazide hydrazones as potent poly(ADP-ribose) glycohydrolase (PARG) inhibitors” (Bioorg Med Chem Lett, 2014)

target: Poly(ADP-ribose) glycohydrolase (Rattus norvegicus, UniProt Q9QYM2); test: Inhibition of rat testis GST-tagged PARG catalytic activity after 30 mins using [32P]poly(ADP-ribose) by radioassay
In short: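 Recombinant rat PARG (from testis cDNA) expressed in E. coli as GST fusion (GST-RPG, 136 kDa), 15 ng per reaction. Compound in DMSO added to 4 μM [32P]poly(ADP-ribose) in 20 mM potassium phosphate pH 7.5, 50 mM KCl, 10 mM 2-mercaptoethanol; 37 °C, 30 min; stopped with 1% SDS (final). PEI-cellulose TLC (0.1 M LiCl/3 M AcOH/3 M urea), imaging-plate radioactivity; activity from fraction of degradation products.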

Poly(ADP-ribose) glycohydrolase, sequence (Q9QYM2 whole entry, the tested form may be a part): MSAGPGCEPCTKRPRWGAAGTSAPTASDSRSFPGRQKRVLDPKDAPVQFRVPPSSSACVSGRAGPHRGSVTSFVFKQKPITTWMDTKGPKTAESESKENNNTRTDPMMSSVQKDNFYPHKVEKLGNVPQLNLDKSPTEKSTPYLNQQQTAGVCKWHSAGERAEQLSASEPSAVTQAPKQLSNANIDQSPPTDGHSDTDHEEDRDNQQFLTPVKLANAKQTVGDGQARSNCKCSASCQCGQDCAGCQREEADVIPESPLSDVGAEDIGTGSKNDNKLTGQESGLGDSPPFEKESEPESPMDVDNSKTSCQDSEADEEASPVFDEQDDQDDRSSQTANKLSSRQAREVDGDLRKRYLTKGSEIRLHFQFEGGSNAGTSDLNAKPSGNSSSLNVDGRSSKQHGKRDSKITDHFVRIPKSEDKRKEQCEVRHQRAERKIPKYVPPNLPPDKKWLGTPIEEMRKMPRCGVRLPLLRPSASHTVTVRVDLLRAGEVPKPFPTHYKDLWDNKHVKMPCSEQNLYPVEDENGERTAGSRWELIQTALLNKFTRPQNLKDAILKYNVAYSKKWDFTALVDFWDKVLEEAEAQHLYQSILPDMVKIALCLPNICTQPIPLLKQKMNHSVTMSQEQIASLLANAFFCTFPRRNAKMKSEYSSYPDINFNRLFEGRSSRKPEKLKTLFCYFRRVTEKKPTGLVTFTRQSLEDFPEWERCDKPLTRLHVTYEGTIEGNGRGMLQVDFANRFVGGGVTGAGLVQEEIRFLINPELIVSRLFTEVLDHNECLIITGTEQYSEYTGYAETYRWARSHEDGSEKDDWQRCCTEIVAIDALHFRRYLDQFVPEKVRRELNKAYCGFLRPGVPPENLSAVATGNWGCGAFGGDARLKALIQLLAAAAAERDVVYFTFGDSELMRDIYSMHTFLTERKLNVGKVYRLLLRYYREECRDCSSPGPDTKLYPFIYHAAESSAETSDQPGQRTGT

Row | IC50 | Compound
1 | 13.9 µM | O=C(CCCC(=O)N/N=C/c1ccc(O)c(O)c1O)N/N=C/c1ccc(O)c(O)c1O
2 | > 75 µM | O=C(N/N=C/c1cccc(O)c1O)c1ccc(C(=O)N/N=C/c2cccc(O)c2O)cc1
3 | > 75 µM | O=C(N/N=C/c1ccc(O)cc1O)c1ccc(C(=O)N/N=C/c2ccc(O)cc2O)cc1
4 | > 75 µM | O=C(N/N=C/c1ccc(O)c(O)c1)c1ccc(C(=O)N/N=C/c2ccc(O)c(O)c2)cc1
5 | 1 µM | O=C(N/N=C/c1ccc(O)c(O)c1O)c1ccc(C(=O)N/N=C/c2ccc(O)c(O)c2O)cc1
6 | 2.1 µM | O=C(N/N=C/c1cc(O)c(O)c(O)c1)c1ccc(C(=O)N/N=C/c2cc(O)c(O)c(O)c2)cc1
7 | 9.9 µM | O=C(N/N=C/c1c(O)cc(O)cc1O)c1ccc(C(=O)N/N=C/c2c(O)cc(O)cc2O)cc1
8 | 14.8 µM | O=C(N/N=C/c1cccc(O)c1O)c1cccc(C(=O)N/N=C/c2cccc(O)c2O)c1
9 | 40.1 µM | O=C(N/N=C/c1ccc(O)cc1O)c1cccc(C(=O)N/N=C/c2ccc(O)cc2O)c1
10 | 19.2 µM | O=C(N/N=C/c1ccc(O)c(O)c1)c1cccc(C(=O)N/N=C/c2ccc(O)c(O)c2)c1
11 | 3.1 µM | O=C(N/N=C/c1ccc(O)c(O)c1O)c1cccc(C(=O)N/N=C/c2ccc(O)c(O)c2O)c1
12 | 3.2 µM | O=C(N/N=C/c1cc(O)c(O)c(O)c1)c1cccc(C(=O)N/N=C/c2cc(O)c(O)c(O)c2)c1
13 | 18.8 µM | O=C(N/N=C/c1c(O)cc(O)cc1O)c1cccc(C(=O)N/N=C/c2c(O)cc(O)cc2O)c1
14 | 3.1 µM | O=C(N/N=C/c1ccc(O)c(O)c1O)C(=O)N/N=C/c1ccc(O)c(O)c1O
15 | 2.8 µM | O=C(N/N=C/c1cc(O)c(O)c(O)c1)C(=O)N/N=C/c1cc(O)c(O)c(O)c1
16 | 1.6 µM | O=C(CC(=O)N/N=C/c1ccc(O)c(O)c1O)N/N=C/c1ccc(O)c(O)c1O
17 | 15.4 µM | O=C(CC(=O)N/N=C/c1cc(O)c(O)c(O)c1)N/N=C/c1cc(O)c(O)c(O)c1
18 | 9.8 µM | O=C(CCC(=O)N/N=C/c1ccc(O)c(O)c1O)N/N=C/c1ccc(O)c(O)c1O
19 | 8.2 µM | O=C(CCC(=O)N/N=C/c1cc(O)c(O)c(O)c1)N/N=C/c1cc(O)c(O)c(O)c1
20 | 27.4 µM | O=C(CCCC(=O)N/N=C/c1cc(O)c(O)c(O)c1)N/N=C/c1cc(O)c(O)c(O)c1
21 | 0.95 µM | O=C(O[C@H]1[C@H](O)[C@@H](CO)OC(O)[C@@H]1O)c1cc(O)c(O)c(O)c1 (stereo partly drawn)
22 | 2.9 µM | O=C(O)CCN1C(=O)/C(=C2\C(=O)c3cc(Br)ccc3N2Cc2c(Cl)cccc2Cl)SC1=S
23 | 0.1 µM | Nc1ncnc2c1ncn2[C@@H]1O[C@H](CO[P@](=O)(O)O[P@@](=O)(O)OC[C@H]2NC[C@H](O)[C@@H]2O)[C@@H](O)[C@H]1O [ADENOSINE DIPHOSPHATE (HYDROXYMETHYL)PYRROLIDINEDIOL]
